Test results from ChEMBL document CHEMBL2311458, “A facile synthesis, antibacterial activity of pulvinone and its derivatives” (2013).
In brackets after ≈: the same amount, converted by molar mass. Activity calls are given as the source filed them. The calls are words filed in the database; no cut-off is given here.

Columns and labels:
Assay type in all cases: functional
Acinetobacter baumannii [1] = assay: Antibacterial activity against Acinetobacter baumannii assessed as growth inhibition measured at 50 ug/ml after 24 hrs by broth microdilution method
[2] = test system: Stenotrophomonas maltophilia; assay: Antibacterial activity against Stenotrophomonas maltophilia assessed as growth inhibition measured at 50 ug/ml after 24 hrs by broth microdilution method
Escherichia coli [3] = assay: Antibacterial activity against Escherichia coli assessed as growth inhibition measured after 24 hrs by broth microdilution method
In short: (§1)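 Broth microdilution per NCCLS. Bacteria were grown in Luria broth to exponential phase. Compounds were dissolved in DMSO (stock 5120 μg/ml), diluted in test medium and tested at two-fold dilutions from 1 to 128 μg/ml. MIC50 is the lowest concentration reducing OD to half that of the untreated control.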

Staphylococcus aureus [4] = assay: Antibacterial activity against Staphylococcus aureus assessed as growth inhibition measured at 50 ug/ml after 24 hrs by broth microdilution method
Pseudomonas aeruginosa [5] = assay: Antibacterial activity against Pseudomonas aeruginosa assessed as growth inhibition measured at 50 ug/ml after 24 hrs by broth microdilution method
Escherichia coli [6] = assay: Antibacterial activity against Escherichia coli assessed as growth inhibition measured at 50 ug/ml after 24 hrs by broth microdilution method
Pseudomonas aeruginosa [7] = assay: Antibacterial activity against Pseudomonas aeruginosa assessed as growth inhibition measured after 24 hrs by broth microdilution method; in short: as §1
Staphylococcus aureus [8] = assay: Antibacterial activity against Staphylococcus aureus assessed as growth inhibition measured after 24 hrs by broth microdilution method; in short: as §1
[9] = test system: Stenotrophomonas maltophilia; assay: Antibacterial activity against Stenotrophomonas maltophilia assessed as growth inhibition measured after 24 hrs by broth microdilution method; in short: as §1
Acinetobacter baumannii [10] = assay: Antibacterial activity against Acinetobacter baumannii assessed as growth inhibition measured after 24 hrs by broth microdilution method; in short: as §1

Question: With `COC1=C(c2ccc(C)cc2)C(=O)OC1C(O)c1ccc(N2CCOCC2)c(F)c1` (centres undefined) as the compound, how does the inhibition at 50 µg/mL (Acinetobacter baumannii [1]) read?
Answer: 4.9%

Question: And the inhibition at 50 µg/mL [2]?
Answer: 1.1%

Question: And the MIC50 (Escherichia coli [3])?
Answer: 3.67 µg/mL (≈ 8.88 µM)

Question: What about the inhibition (Staphylococcus aureus [4]) of the same compound?
Answer: inactive

Question: What about the inhibition at 50 µg/mL (Pseudomonas aeruginosa [5]) of the same compound?
Answer: 31.8%

Question: What about the inhibition at 50 µg/mL (Escherichia coli [6]) of the same compound?
Answer: 58.3%

Question: With `C[C@H]1COc2c(N3CCN(C)CC3)c(F)cc3c(=O)c(C(=O)O)cn1c23.C[C@H]1COc2c(N3CCN(C)CC3)c(F)cc3c(=O)c(C(=O)O)cn1c23.O` [LEVOFLOXACIN] as the compound, how does the MIC50 (Pseudomonas aeruginosa [7]) read?
Answer: < 0.25 µg/mL

Question: And the MIC50 (Staphylococcus aureus [8])?
Answer: < 0.25 µg/mL

Question: What about the MIC50 (Escherichia coli [3]) of the same compound?
Answer: < 0.25 µg/mL

Question: And the MIC50 [9]?
Answer: < 0.25 µg/mL

Question: And the MIC50 (Acinetobacter baumannii [10])?
Answer: < 0.25 µg/mL

Question: With `COC1=C(c2ccc(F)cc2)C(=O)OC1C(O)c1ccc(N2CCOCC2)c(F)c1` (centres undefined) as the compound, how does the inhibition at 50 µg/mL (Acinetobacter baumannii [1]) read?
Answer: 22.8%

Question: What about the inhibition at 50 µg/mL [2] of the same compound?
Answer: 31.9%

Question: What about the MIC50 (Escherichia coli [3]) of the same compound?
Answer: > 50 µg/mL

Question: What about the inhibition (Staphylococcus aureus [4]) of the same compound?
Answer: inactive

Question: And the inhibition at 50 µg/mL (Pseudomonas aeruginosa [5])?
Answer: 35.2%

Question: And the inhibition at 50 µg/mL (Escherichia coli [6])?
Answer: 42%

Question: Which results are given for `COC1=C(c2ccc(Cl)cc2)C(=O)O/C1=C\c1ccc(N2CCOCC2)c(F)c1`?
Answer: MIC50 (Escherichia coli [3]): 7.4 µg/mL (≈ 17.8 µM); inhibition (Staphylococcus aureus [4]): inactive; inhibition at 50 µg/mL (Pseudomonas aeruginosa [5]): 45.3%; inhibition at 50 µg/mL (Escherichia coli [6]): 70.7%

Question: For `O=C1O/C(=C\c2ccc(N3CCOCC3)c(F)c2)C(O)=C1c1ccc(F)cc1`, which inhibition at 50 µg/mL (Acinetobacter baumannii [1]) is on record?
Answer: 15.6%

Question: And the inhibition at 50 µg/mL [2]?
Answer: 27.8%

Question: And the MIC50 (Escherichia coli [3])?
Answer: 15.6 µg/mL (≈ 40.5 µM)

Question: What about the inhibition (Staphylococcus aureus [4]) of the same compound?
Answer: inactive

Question: What about the inhibition at 50 µg/mL (Pseudomonas aeruginosa [5]) of the same compound?
Answer: 23.2%

Question: And the inhibition at 50 µg/mL (Escherichia coli [6])?
Answer: 56.8%

Question: Which results are given for `COC1=C(c2ccc(Br)cc2)C(=O)OC1C(O)c1ccc(N2CCOCC2)c(F)c1` (centres undefined)?
Answer: inhibition at 50 µg/mL (Acinetobacter baumannii [1]): 32.9%; MIC50 (Escherichia coli [3]): 1.01 µg/mL (≈ 2.11 µM); inhibition (Staphylococcus aureus [4]): inactive; MIC50 [9]: 11.8 µg/mL (≈ 24.8 µM); inhibition at 50 µg/mL (Pseudomonas aeruginosa [5]): 35.6%; inhibition at 50 µg/mL (Escherichia coli [6]): 45.5%

Question: For `COC1=C(c2ccc(F)cc2)C(=O)O/C1=C\c1ccc(N2CCOCC2)c(F)c1`, which inhibition at 50 µg/mL (Acinetobacter baumannii [1]) is on record?
Answer: 20.1%

Question: What about the inhibition at 50 µg/mL [2] of the same compound?
Answer: 59.4%

Question: And the MIC50 (Escherichia coli [3])?
Answer: > 50 µg/mL

Question: What about the inhibition (Staphylococcus aureus [4]) of the same compound?
Answer: inactive

Question: And the MIC50 [9]?
Answer: 20.6 µg/mL (≈ 51.7 µM)

Question: And the inhibition at 50 µg/mL (Pseudomonas aeruginosa [5])?
Answer: 23.4%

Question: What about the inhibition at 50 µg/mL (Escherichia coli [6]) of the same compound?
Answer: 37.6%

Question: With `COC1=C(c2ccccc2)C(=O)O/C1=C\c1ccccc1` as the compound, how does the inhibition at 50 µg/mL (Acinetobacter baumannii [1]) read?
Answer: 18.2%

Question: And the inhibition at 50 µg/mL [2]?
Answer: 19.7%

Question: And the MIC50 (Escherichia coli [3])?
Answer: 3.91 µg/mL (≈ 14 µM)

Question: What about the inhibition (Staphylococcus aureus [4]) of the same compound?
Answer: inactive

Question: What about the inhibition at 50 µg/mL (Pseudomonas aeruginosa [5]) of the same compound?
Answer: 45.4%

Question: And the inhibition at 50 µg/mL (Escherichia coli [6])?
Answer: 60.2%

Question: What does the source list for `COC1=C(c2ccccc2)C(=O)OC1C(O)c1ccccc1` (centres undefined)?
Answer: inhibition at 50 µg/mL (Acinetobacter baumannii [1]): 25.9%; inhibition at 50 µg/mL [2]: 18%; MIC50 (Escherichia coli [3]): 5.86 µg/mL (≈ 19.8 µM); inhibition (Staphylococcus aureus [4]): inactive; inhibition at 50 µg/mL (Pseudomonas aeruginosa [5]): 53.2%; inhibition at 50 µg/mL (Escherichia coli [6]): 61.7%

Question: `COC1=C(c2ccccc2)C(=O)O/C1=C\c1ccc(N2CCOCC2)c(F)c1` was tested. Which inhibition at 50 µg/mL (Acinetobacter baumannii [1]) did it give?
Answer: 10%

Question: And the MIC50 (Escherichia coli [3])?
Answer: > 50 µg/mL

Question: What about the inhibition (Staphylococcus aureus [4]) of the same compound?
Answer: inactive

Question: And the inhibition at 50 µg/mL (Pseudomonas aeruginosa [5])?
Answer: 17.6%

Question: What about the inhibition at 50 µg/mL (Escherichia coli [6]) of the same compound?
Answer: 45.4%

Question: Which inhibition at 50 µg/mL (Acinetobacter baumannii [1]) does the source give for `COC1=C(c2ccc(Cl)cc2)C(=O)OC1C(O)c1ccc(N2CCOCC2)c(F)c1` (centres undefined) here?
Answer: 22.1%

Question: And the MIC50 (Escherichia coli [3])?
Answer: 30.3 µg/mL (≈ 69.7 µM)

Question: And the inhibition (Staphylococcus aureus [4])?
Answer: inactive

Question: What about the inhibition at 50 µg/mL (Pseudomonas aeruginosa [5]) of the same compound?
Answer: 31.7%

Question: What about the inhibition at 50 µg/mL (Escherichia coli [6]) of the same compound?
Answer: 61.8%

Question: `COC1=C(c2ccccc2)C(=O)OC1C(O)c1ccc(N2CCOCC2)c(F)c1` (centres undefined) was tested. Which inhibition at 50 µg/mL (Acinetobacter baumannii [1]) did it give?
Answer: 29.2%

Question: And the inhibition at 50 µg/mL [2]?
Answer: 17.1%

Question: What about the MIC50 (Escherichia coli [3]) of the same compound?
Answer: 36.5 µg/mL (≈ 91.3 µM)

Question: What about the inhibition (Staphylococcus aureus [4]) of the same compound?
Answer: inactive

Question: And the inhibition at 50 µg/mL (Pseudomonas aeruginosa [5])?
Answer: 34.8%

Question: And the inhibition at 50 µg/mL (Escherichia coli [6])?
Answer: 52.4%

Question: How did the inhibition at 50 µg/mL (Acinetobacter baumannii [1]) turn out when `COC1=C(c2cccc(F)c2)C(=O)OC1C(O)c1ccc(N2CCOCC2)c(F)c1` (centres undefined) was run?
Answer: 30.9%

Question: And the inhibition at 50 µg/mL [2]?
Answer: 41.5%

Question: What about the MIC50 (Escherichia coli [3]) of the same compound?
Answer: 4.09 µg/mL (≈ 9.8 µM)

Question: And the inhibition (Staphylococcus aureus [4])?
Answer: inactive

Question: What about the inhibition at 50 µg/mL (Pseudomonas aeruginosa [5]) of the same compound?
Answer: 38.2%

Question: What about the inhibition at 50 µg/mL (Escherichia coli [6]) of the same compound?
Answer: 72%

Question: With `O=C1O/C(=C\c2ccccc2)C(O)=C1c1ccccc1` [PULVINONE] as the compound, how does the MIC50 (Pseudomonas aeruginosa [7]) read?
Answer: > 50 µg/mL

Question: What about the MIC50 (Escherichia coli [3]) of the same compound?
Answer: 1.38 µg/mL (≈ 5.22 µM)

Question: And the inhibition at 50 µg/mL (Staphylococcus aureus [4])?
Answer: 59.2%

Question: And the MIC50 [9]?
Answer: 12.8 µg/mL (≈ 48.4 µM)

Question: And the MIC50 (Acinetobacter baumannii [10])?
Answer: > 50 µg/mL
